Measurements from different studies.
Target: Serine/threonine-protein kinase 33 (STK33, Homo sapiens, UniProt Q9BYT3)

Structure (SMILES) | assay | conditions | remaining binding
Cc1cnn2ncc(-c3ccnc(N(C)C)n3)c2c1 | binding | 1 µM | 100%
CO[C@@H](C)c1c(Nc2ccc([C@H](N(C)C(=O)C3CCS(=O)(=O)CC3)C(F)(F)F)cc2)cnc2cc(Cl)nn12 | cell-free assay, competition with immobilised ligand | 1 µM | 51%
CN(C)c1nccc(-c2cnn3ncccc23)n1 | binding | 1 µM | 75%
O=C(c1ccc(Nc2ncc(Cl)c(-c3cc4ccccc4s3)n2)cc1)N1CCC(N2CCCC2)CC1 | binding, competition with immobilised ligand | 1 µM | 38%
Nc1ncc2c(n1)-c1c([nH]c3ccc(C#CC4CC4)cc13)CCCC2 | binding, competition with immobilised ligand | 1 µM | 100%
O=C(O)c1cc(-c2ccc(C3CCNCC3)cc2)c2ccc(-c3ccc(C(F)(F)F)cc3)cc2c1 | cell-free assay, competition with immobilised ligand | 1 µM | 100%
CCN1CCN(Cc2ccc(C(=O)Nc3ccc(C)c(Oc4ccc5c(c4)CC(=O)N5)c3)cc2C(F)(F)F)CC1 | binding, competition with immobilised ligand | 1 µM | 100%
F[C@@H]1CCN(c2nccc(-c3cnn4ncccc34)n2)C1 | binding | 1 µM | 100%
O=C(Nc1c[nH]nc1C(=O)NC1CCNCC1)c1cc(F)cc(F)c1 | binding, competition with immobilised ligand | 1 µM | 100%
COc1ccnn2ncc(-c3ccnc(N(C)C)n3)c12 | binding | 1 µM | 99%
C[C@@H](c1ccc(-n2cnc3c(N)ncnc32)cc1)N1CCc2nn(C)c(Cc3ccccc3)c2C1=O | binding, competition with immobilised ligand | 0.1 µM | 100%
CC1=C(C#N)C(c2ccc3c(c2)c(NC(=O)c2ccccc2C)nn3C)C(C#N)=C(C)N1 | cell-free assay, competition with immobilised ligand | 1 µM | 100%
O=C(NCCCN1CCOCC1)c1ccc(Nc2nccc(-c3cc4ccccc4s3)n2)cc1 | binding, competition with immobilised ligand | 1 µM | 80%
COc1cnc(Nc2cccc(S(N)(=O)=O)c2)nc1N1CCN(c2ccccc2)CC1 | binding, competition with immobilised ligand | 1 µM | 100%
CN([C@@H]1CCc2c(CC(=O)O)c3ccccc3n2C1)S(=O)(=O)c1ccc(F)cc1 | cell-free assay, competition with immobilised ligand | 1 µM | 100%
CN(c1nccc(-c2cnn3ncccc23)n1)C1CC1 | binding | 1 µM | 100%
CC1=C(C#N)[C@@H](c2ccc3[nH]nc(C)c3c2)C(C#N)=C(c2ccc(Cl)cc2)N1 | cell-free assay, competition with immobilised ligand | 1 µM | 90.9%
N[C@H]1CCN(c2nccc(-c3cnn4ncccc34)n2)C1 | binding | 1 µM | 0%
O=C(NCCCN1CCOCC1)c1ccc(Nc2ncc(Cl)c(-c3ccc(Cl)s3)n2)cc1 | binding, competition with immobilised ligand | 1 µM | 68%
CC(=O)C1=C(C)N(c2cccc(C(F)(F)F)c2)C(=O)N[C@@H]1c1ccc(C#N)nc1 | cell-free assay, competition with immobilised ligand | 1 µM | 91.6%
COc1cnc(Nc2cccc(S(N)(=O)=O)c2)nc1N1CCN(c2ccccc2)C(=O)C1 | binding, competition with immobilised ligand | 1 µM | 93%
C[C@H]1CCN(c2nccc(-c3cnn4ncccc34)n2)C1 | binding | 1 µM | 100%
